In ChEMBL document CHEMBL1151261, “Antineoplastic agents. 509: synthesis of fluorcombstatin phosphate and related 3-halostilbenes(1)” (J Nat Prod, 2005):
≈ marks a conversion by molar mass, not a printed value. Calls of active or inactive are those of the source. No cut-off for these calls is given here.

Experiments:
SF-268 = assay: Cytotoxicity against human SF268 cells after 48 hrs by sulforhodamine B assay; type: functional; details: SF-268, 48 h
Outline: (§1)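 Human tumor lines exposed to compound for 48 h, then fixed with trichloroacetic acid and stained with sulforhodamine B (NCI standard protocol); optical density read on a microplate reader. GI50 is the concentration giving a 50% reduction in net protein increase, calculated from optical density data.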

DU-145 = assay: Cytotoxicity against human DU145 cells after 48 hrs by sulforhodamine B assay; type: functional; details: DU-145, 48 h; outline: as §1
P388 = assay: Cytotoxicity against mouse P388 cells after 48 hrs by Coulter particle counting; details: P388, 48 h, read-out: ED50 (the source's name)
KM-20L2 = assay: Cytotoxicity against human KM20L2 cells after 48 hrs by sulforhodamine B assay; type: functional; details: KM-20L2, 48 h; outline: as §1
NCI-H460 = assay: Cytotoxicity against human NCI-H460 cells after 48 hrs by sulforhodamine B assay; type: functional; details: NCI-H460, 48 h; outline: as §1
MCF7 = assay: Cytotoxicity against human MCF7 cells after 48 hrs by sulforhodamine B assay; type: functional; details: MCF7, 48 h; outline: as §1
BXPC-3 = assay: Cytotoxicity against human BxPC3 cells after 48 hrs by sulforhodamine B assay; type: functional; details: BXPC-3, 48 h; outline: as §1
[1] = Displacement of [3H]colchicine from tubulin
Outline: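 [3H]colchicine binding with 1.0 μM tubulin, 5.0 μM [3H]colchicine and inhibitor at 1.0 μM.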

Candida albicans = assay: Antimicrobial activity against Candida albicans ATCC 90028 at 64 ug/mL after 48 hrs by broth microdilution assay; type: functional, organism-based
Outline: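 Yeast NCCLS broth microdilution (M27-A). Inoculum 0.5 to 2.5×10^3 CFU/mL; 2-fold dilutions in 0.165 M MOPS-buffered RPMI 1640, pH 7.0; compound from DMSO, DMSO-only turbidity control; 35 °C without agitation; read at 48 h (Candida). MIC = lowest concentration giving no visible growth.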

Micrococcus luteus = assay: Antimicrobial activity against Micrococcus luteus Presque Isle 456 after 24 hrs by broth microdilution assay; type: functional
Outline: (§2)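 NCCLS bacterial broth microdilution (M7-A5). Overnight colonies diluted to about 5×10^5 CFU/mL final; 2-fold compound dilutions (DMSO stock) in cation-adjusted Mueller Hinton II broth; DMSO turbidity control; 35 °C without agitation, 24 h. MIC = lowest concentration with optically clear wells.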

Staphylococcus aureus = assay: Antimicrobial activity against Staphylococcus aureus ATCC 29213 at 64 ug/mL after 24 hrs by broth microdilution assay; type: functional, organism-based; outline: as §2
[2] = tested on: Stenotrophomonas maltophilia; assay: Antimicrobial activity against Stenotrophomonas maltophilia ATCC 13637 at 64 ug/mL after 24 hrs by broth microdilution assay; type: functional, organism-based; outline: as §2
Enterococcus faecalis = assay: Antimicrobial activity against Enterococcus faecalis ATCC 29212 at 64 ug/mL after 24 hrs by broth microdilution assay; type: functional, organism-based; outline: as §2
[3] = Inhibition of tubulin polymerization
Outline: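 Turbidimetry at 350 nm. Compound at varying concentrations preincubated with 10 μM (1.0 mg/mL) purified tubulin, chilled on ice, then 0.4 mM GTP added and polymerization followed at 30 °C. Extent of polymerization at 20 min measured.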

Streptococcus pneumoniae = assay: Antimicrobial activity against Streptococcus pneumoniae ATCC 6303 at 64 ug/mL after 24 hrs by broth microdilution assay; type: functional, organism-based
Outline: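 Streptococcus tested by NCCLS broth microdilution in cation-adjusted MHII broth with 3% lysed horse blood. Final inoculum about 5×10^5 CFU/mL; 2-fold compound dilutions from DMSO; DMSO turbidity control; 35 °C without agitation, 24 h. MIC = lowest concentration with no visible growth.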

Enterobacter cloacae = assay: Antimicrobial activity against Enterobacter cloacae ATCC 13047 at 64 ug/mL after 24 hrs by broth microdilution assay; type: functional, organism-based; outline: as §2
Cryptococcus neoformans = assay: Antimicrobial activity against Cryptococcus neoformans ATCC 90112 at 64 ug/mL after 72 hrs by broth microdilution assay; type: functional, organism-based
Outline: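 Yeast NCCLS broth microdilution (M27-A). Inoculum 0.5 to 2.5×10^3 CFU/mL; 2-fold dilutions in 0.165 M MOPS-buffered RPMI 1640, pH 7.0; compound from DMSO, DMSO-only turbidity control; 35 °C without agitation; read at 72 h (Cryptococcus). MIC = lowest concentration giving no visible growth.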

Neisseria gonorrhoeae = assay: Antimicrobial activity against Neisseria gonorrhoeae ATCC 49226 after 24 hrs by broth microdilution assay; type: functional; details: ATCC 49226, 24 h
Outline: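 Neisseria tested by NCCLS broth microdilution in gonococcal typing broth. Final inoculum about 5×10^5 CFU/mL; 2-fold compound dilutions from DMSO; DMSO turbidity control; 37 °C with 5% CO₂ without agitation, 24 h. MIC = lowest concentration with no visible growth.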

Escherichia coli = assay: Antimicrobial activity against Escherichia coli ATCC 25922 at 64 ug/mL after 24 hrs by broth microdilution assay; type: functional, organism-based; outline: as §2

Row | SMILES | GI50 (SF-268) [µg/mL] | GI50 (DU-145) [µg/mL] | EC50 (P388) [µg/mL] | GI50 (KM-20L2) [µg/mL] | GI50 (NCI-H460) [µg/mL] | GI50 (MCF7) [µg/mL] | GI50 (BXPC-3) [µg/mL] | Activity [1] [%] | Activity (Candida albicans) | MIC (Micrococcus luteus) [µg/mL] | Activity (Staphylococcus aureus) | Activity [2] | Activity (Enterococcus faecalis) | IC50 [3] [nM] | Activity (Streptococcus pneumoniae) | Activity (Enterobacter cloacae) | Activity (Cryptococcus neoformans) | MIC (Neisseria gonorrhoeae) [µg/mL] | Activity (Escherichia coli)
1 | COc1ccc(/C=C\c2cc(O)c(OC)c(OC)c2)cc1O | 0.0083 (≈ 0.0275 µM) | 0.0043 (≈ 0.0142 µM) | 0.26 (≈ 0.86 µM) | 1.2 (≈ 3.97 µM) | 0.19 (≈ 0.628 µM) | 0.49 (≈ 1.62 µM) | 2.3 (≈ 7.61 µM) |  |  |  |  |  |  |  |  |  |  |  | 
2 | COc1ccc(/C=C\c2cc(OC)c(OC)c(OC)c2)c(O)c1O [COMBRETASTATIN A-1] |  | 0.17 (≈ 0.512 µM) | 0.251 (≈ 0.755 µM) | 0.061 (≈ 0.184 µM) | 0.74 (≈ 2.23 µM) |  | 4.4 (≈ 13.2 µM) |  |  |  |  |  |  |  |  |  |  |  | 
3 | COc1ccc(/C=C/c2cc(OC)c(OC)c(O[Si](C)(C)C(C)(C)C)c2)cc1[N+](=O)[O-] | 4.1 (≈ 9.2 µM) | 2.8 (≈ 6.28 µM) | 2.22 (≈ 4.98 µM) | > 10 | 2.9 (≈ 6.51 µM) | 3.2 (≈ 7.18 µM) | > 10 |  |  |  |  |  |  |  |  |  |  |  | 
4 | COc1ccc(/C=C\c2cc(Br)c(OC)c(OC)c2)cc1OP(=O)([O-])[O-].[Ca+2] | 0.0022 | 0.0063 | 0.288 | 0.37 | 0.0068 | 0.0022 | < 0.001 |  |  |  |  |  |  |  |  |  |  |  | 
5 | COc1ccc(/C=C\c2cc(OC)c(OC)c(OC)c2)cc1O [COMBRETASTATIN A4] | < 0.001 | 0.0008 (≈ 0.00253 µM) | 0.0003 (≈ 0.000948 µM) | 0.061 (≈ 0.193 µM) | 0.0006 (≈ 0.0019 µM) |  | 0.39 (≈ 1.23 µM) | 81 |  |  |  |  |  |  |  |  |  |  | 
6 | COc1ccc(/C=C\c2cc(F)c(OC)c(OC)c2)cc1OP(=O)([O-])[O-].[Li+].[Li+] | 0.004 | 0.0043 | 0.019 | > 1 | 0.0039 | 0.0038 | 0.49 |  |  |  |  |  |  |  |  |  |  |  | 
7 | COc1ccc(/C=C\c2cc(OC)c(OC)c(OC)c2)cc1OP(=O)([O-])[O-].[Na+].[Na+] [FOSBRETABULIN DISODIUM] | 0.036 |  | 0.0004 | 0.034 | 0.029 |  |  |  |  |  |  |  |  |  |  |  |  |  | 
8 | COc1ccc(/C=C\c2cc(O)c(OC)c(OC)c2)cc1N | 0.04 (≈ 0.133 µM) | 0.035 (≈ 0.116 µM) | 0.0174 (≈ 0.0577 µM) | 0.39 (≈ 1.29 µM) | 0.03 (≈ 0.0996 µM) | 0.06 (≈ 0.199 µM) | 0.37 (≈ 1.23 µM) |  |  |  |  |  |  |  |  |  |  |  | 
9 | C1CCNCC1.C1CCNCC1.COc1ccc(/C=C\c2cc(F)c(OC)c(OC)c2)cc1OP(=O)(O)O | 0.0075 | 0.011 | 0.004 | > 1 | 0.022 | 0.011 | 0.39 |  |  |  |  |  |  |  |  |  |  |  | 
10 | C1COCCN1.C1COCCN1.COc1ccc(/C=C\c2cc(F)c(OC)c(OC)c2)cc1OP(=O)(O)O | 0.0087 | 0.0046 | 0.015 | > 1 | 0.005 | 0.0079 | 0.73 |  |  |  |  |  |  |  |  |  |  |  | 
11 | COc1ccc(/C=C/c2cc(Cl)c(OC)c(OC)c2)cc1O | 0.048 (≈ 0.15 µM) | 0.038 (≈ 0.118 µM) | 0.027 (≈ 0.0842 µM) | 1.4 (≈ 4.36 µM) | 0.034 (≈ 0.106 µM) | 0.041 (≈ 0.128 µM) | 0.59 (≈ 1.84 µM) |  |  |  |  |  |  |  |  |  |  |  | 
12 | COc1ccc(/C=C\c2cc(N)c(OC)c(OC)c2)cc1N | 0.076 (≈ 0.253 µM) | 0.044 (≈ 0.146 µM) | 0.036 (≈ 0.12 µM) | 0.03 (≈ 0.0999 µM) | 0.014 (≈ 0.0466 µM) | < 0.01 | 0.053 (≈ 0.176 µM) |  |  |  |  |  |  |  |  |  |  |  | 
13 | COc1ccc(/C=C\c2cc(O)c(OC)c(OC)c2)cc1N.Cl | 0.0022 | 0.012 | 0.0289 | 1.3 | 0.035 | < 0.01 | 1 |  |  |  |  |  |  |  |  |  |  |  | 
14 | COc1ccc(/C=C\c2cc(Br)c(OC)c(OC)c2)cc1O | 0.0005 (≈ 0.00137 µM) | 0.00082 (≈ 0.00225 µM) | 0.0021 (≈ 0.00575 µM) | 0.59 (≈ 1.62 µM) | 0.00038 (≈ 0.00104 µM) | 0.00046 (≈ 0.00126 µM) | 0.64 (≈ 1.75 µM) | 89 | inactive | 32 (≈ 87.6 µM) | inactive | inactive | inactive | 1500 | inactive | inactive | inactive | 32 (≈ 87.6 µM) | inactive
